Assay results taken from ChEMBL document CHEMBL1287679, “Tuning hydrophobicity of highly cationic tetradecameric Gramicidin S analogues using adamantane amino acids” (Bioorg Med Chem, 2010).
In brackets after ≈: the same amount, converted by molar mass. Where a SMILES comes first, the peptide text is derived from it. [ ]: non-standard residue; d: D form. Orn = NCCC[C@H](N)C(=O)O

Columns and labels:
Staphylococcus aureus [1] = assay: Antimicrobial activity against methicillin-resistant Staphylococcus aureus ATCC 43300 by broth dilution method; format: functional
In short: (§1)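 Frozen (−70 °C) stocks grown at 35 °C on Columbia sheep-blood agar, suspended in physiological saline to OD595 0.1, diluted 100×; 2 µL inoculum into 50 µL cation-adjusted Mueller Hinton II broth in 96-well plates. Peptides dissolved in methanol (4 g/L), diluted in water, two-fold serial dilutions in broth (64–1 mg/L). Incubation at 35 °C, 24–48 h; MIC = lowest concentration inhibiting growth.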

[2] = tested on: Staphylococcus epidermidis; assay: Antimicrobial activity against Staphylococcus epidermidis ATCC 12228 by broth dilution method; format: functional
In short: (§2)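 Stored at −70 °C, grown at 35 °C on Columbia sheep-blood agar, then suspended in physiological saline to OD 0.1 AU at 595 nm and diluted 100× in saline. 2 µL inoculum was added to 50 µL cation-adjusted Mueller Hinton II broth. Peptides in methanol (4 g/L stock) were diluted in water, then two-fold in broth (64–1 mg/L). Incubation was 35 °C for 24–48 h. MIC is the lowest concentration inhibiting growth.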

Staphylococcus aureus [3] = assay: Antimicrobial activity against community acquired methicillin-resistant Staphylococcus aureus isolate 1110301146 by broth dilution method; format: functional; in short: as §1
Pseudomonas aeruginosa = assay: Antimicrobial activity against Pseudomonas aeruginosa ATCC 27853 by broth dilution method; format: functional; in short: as §2
Staphylococcus aureus [4] = assay: Antimicrobial activity against methicillin-resistant Staphylococcus aureus N133 by broth dilution method; format: functional; in short: as §1
[5] = Therapeutic index, concentration required to achieve 100% hemolysis in erythrocyte to MIC for Escherichia coli ATCC 25922; settings: erythrocytes
In short: (§3)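 Therapeutic index was taken as the concentration for 100% haemolysis divided by MIC for the given strain.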

Staphylococcus aureus [6] = assay: Antimicrobial activity against methicillin-resistant Staphylococcus aureus isolate 1110301981 by broth dilution method; format: functional; in short: as §1
Staphylococcus aureus [7] = assay: Antimicrobial activity against methicillin-resistant Staphylococcus aureus ATCC 49775 by broth dilution method; format: functional; in short: as §1
Bacillus cereus = assay: Antimicrobial activity against Bacillus cereus ATCC 11778 by broth dilution method; format: functional; in short: as §2
Enterococcus faecalis = assay: Antimicrobial activity against Enterococcus faecalis ATCC 29212 by broth dilution method; format: functional; in short: as §2
Staphylococcus aureus [8] = assay: Antimicrobial activity against methicillin-resistant Staphylococcus aureus N229 by broth dilution method; format: functional; in short: as §1
[9] = Toxicity in Erythrocyte assessed as concentration required to achieve 100% hemolysis after 4 hrs; format: cell-based
In short: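 Heparinized fresh blood was centrifuged (1000g, 10 min, 10 °C). Erythrocytes were washed three times in 0.85% saline and diluted to a 1/25 packed volume. Peptides were prepared as a 1.5 mM stock in 30% DMSO/0.5 mM saline and serially two-fold diluted in triplicate rows. 1% Triton-X served as the full-lysis control. Incubation was 37 °C for 4 h, then centrifugation; supernatant was read. Value is the concentration giving 100% lysis.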

Escherichia coli = assay: Antimicrobial activity against Escherichia coli ATCC 25922 by broth dilution method; format: functional; in short: as §2
Staphylococcus aureus [10] = assay: Antimicrobial activity against Staphylococcus aureus ATCC 29213 by broth dilution method; format: functional; in short: as §1
[11] = Therapeutic index, concentration required to achieve 100% hemolysis in erythrocyte to MIC for Staphylococcus aureus ATCC 29213; settings: erythrocytes; in short: as §3

Structure (SMILES)	MIC (Staphylococcus aureus [1])	MIC [2]	MIC (Staphylococcus aureus [3])	MIC (Pseudomonas aeruginosa)	MIC (Staphylococcus aureus [4])	selectivity ratio [5]	MIC (Staphylococcus aureus [6])	MIC (Staphylococcus aureus [7])	MIC (Bacillus cereus)	MIC (Enterococcus faecalis)	MIC (Staphylococcus aureus [8])	Activity [9]	MIC (Escherichia coli)	MIC (Staphylococcus aureus [10])	selectivity ratio ([11]; read-out: Ratio)	selectivity ratio ([11]; read-out: TI)
CC(C)C[C@@H]1NC(=O)[C@H](CCCN)NC(=O)[C@H](C(C)C)NC(=O)[C@H](CCCN)NC(=O)[C@@H]2CCCN2C(=O)[C@@H](Cc2ccccc2)NC(=O)[C@H](CCCN)NC(=O)[C@H](CC(C)C)NC(=O)[C@H](CCCN)NC(=O)[C@H](C(C)C)NC(=O)[C@H](CCCN)NC(=O)[C@@H]2CCCN2C(=O)[C@@H](Cc2ccccc2)NC(=O)[C@H](CCCN)NC1=O	> 64 µg/mL	8 µg/mL (≈ 5.01 µM)	64 µg/mL (≈ 40 µM)	64 µg/mL (≈ 40 µM)	> 64 µg/mL	11.7	64 µg/mL (≈ 40 µM)	64 µg/mL (≈ 40 µM)	32 µg/mL (≈ 20 µM)	> 64 µg/mL	64 µg/mL (≈ 40 µM)	> 500 µM	32 µg/mL (≈ 20 µM)	64 µg/mL (≈ 40 µM)	11.7	–
CC(C)C[C@@H]1NC(=O)[C@H](CCCN)NC(=O)[C@H](C(C)C)NC(=O)[C@H](CCCN)NC(=O)[C@@H]2CCCN2C(=O)[C@@H](Cc2ccccc2)NC(=O)[C@H](CCCN)NC(=O)[C@H](CC23CC4CC(CC(C4)C2)C3)NC(=O)[C@H](CCCN)NC(=O)[C@H](C(C)C)NC(=O)[C@H](CCCN)NC(=O)[C@@H]2CCCN2C(=O)[C@@H](Cc2ccccc2)NC(=O)[C@H](CCCN)NC1=O	8 µg/mL (≈ 4.73 µM)	8 µg/mL (≈ 4.73 µM)	16 µg/mL (≈ 9.47 µM)	16 µg/mL (≈ 9.47 µM)	8 µg/mL (≈ 4.73 µM)	7.8	8 µg/mL (≈ 4.73 µM)	8 µg/mL (≈ 4.73 µM)	8 µg/mL (≈ 4.73 µM)	32 µg/mL (≈ 18.9 µM)	16 µg/mL (≈ 9.47 µM)	125 µM	16 µg/mL (≈ 9.47 µM)	16 µg/mL (≈ 9.47 µM)	7.8	–
CC(C)C[C@@H]1NC(=O)[C@H](CCCN)NC(=O)[C@H](C(C)C)NC(=O)[C@H](CCCN)NC(=O)[C@@H]2CCCN2C(=O)[C@@H](Cc2ccccc2)NC(=O)[C@H](CCCN)NC(=O)[C@H](CC(C)C)NC(=O)[C@H](CCCN)NC(=O)[C@H](C23CC4CC(CC(C4)C2)C3)NC(=O)[C@H](CCCN)NC(=O)[C@@H]2CCCN2C(=O)[C@@H](Cc2ccccc2)NC(=O)[C@H](CCCN)NC1=O	8 µg/mL (≈ 4.73 µM)	4 µg/mL (≈ 2.37 µM)	16 µg/mL (≈ 9.47 µM)	8 µg/mL (≈ 4.73 µM)	8 µg/mL (≈ 4.73 µM)	15.6	8 µg/mL (≈ 4.73 µM)	8 µg/mL (≈ 4.73 µM)	8 µg/mL (≈ 4.73 µM)	32 µg/mL (≈ 18.9 µM)	8 µg/mL (≈ 4.73 µM)	125 µM	16 µg/mL (≈ 9.47 µM)	16 µg/mL (≈ 9.47 µM)	7.8	–
CC(C)C[C@@H]1NC(=O)[C@H](CCCN)NC(=O)[C@H](C(C)C)NC(=O)[C@@H]2CCCN2C(=O)[C@@H](Cc2ccccc2)NC(=O)[C@H](CC(C)C)NC(=O)[C@H](CCCN)NC(=O)[C@H](C(C)C)NC(=O)[C@@H]2CCCN2C(=O)[C@@H](Cc2ccccc2)NC1=O [GRAMICIDIN S] (cyclo(L[dF]PV[Orn]L[dF]PV[Orn]))	8 µg/mL (≈ 7.01 µM)	8 µg/mL (≈ 7.01 µM)	16 µg/mL (≈ 14 µM)	32 µg/mL (≈ 28 µM)	16 µg/mL (≈ 14 µM)	2	16 µg/mL (≈ 14 µM)	8 µg/mL (≈ 7.01 µM)	8 µg/mL (≈ 7.01 µM)	8 µg/mL (≈ 7.01 µM)	8 µg/mL (≈ 7.01 µM)	62.5 µM	64 µg/mL (≈ 56.1 µM)	32 µg/mL (≈ 28 µM)	–	2
